Experimental data: ChEMBL document CHEMBL3112571, “Benzimidazole CB2 agonists: design, synthesis and SAR” (Bioorg Med Chem Lett, 2014)
Each block holds one molecule with its values, some of them ahead of it.

Experiments:
Cannabinoid receptor 2 [1] = target: T1, Cannabinoid receptor 2 (Homo sapiens, UniProt P34972); assay: Agonist activity at human CB2 receptor expressed in CHO-K1 cells assessed as forskolin-induced cAMP accumulation after 1 hr relative to control; format: functional, cell-based
In short: (§1)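 CHO-K1 cells (1000/well) expressing human CB1 or CB2 preincubated with compound 15 min at room temperature, then forskolin at EC70 added for a further 30 min at room temperature. cAMP measured by HTRF (d2-cAMP plus anti-cAMP-cryptate, final 1 h room temperature incubation). Values are the average of N = 1 to 3 results.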

Cannabinoid receptor 1 [2] = target: T2, Cannabinoid receptor 1 (Homo sapiens, UniProt P21554); assay: Agonist activity at human CB1 receptor expressed in CHO-K1 cells assessed as forskolin-induced cAMP accumulation after 1 hr; format: functional, cell-based; in short: as §1
Cannabinoid receptor 2 [3] = target: T1, Cannabinoid receptor 2; assay: Agonist activity at human CB2 receptor expressed in CHO-K1 cells assessed as forskolin-induced cAMP accumulation after 1 hr; format: functional, cell-based; in short: as §1
Homo sapiens = species: Homo sapiens; assay: Selectivity ratio of EC50 for human CB1 receptor to EC50 for human CB2 receptor
Cannabinoid receptor 1 [4] = target: T2, Cannabinoid receptor 1; assay: Agonist activity at human CB1 receptor expressed in CHO-K1 cells assessed as forskolin-induced cAMP accumulation after 1 hr relative to control; format: functional, cell-based; in short: as §1

T1 sequence (P34972 whole entry): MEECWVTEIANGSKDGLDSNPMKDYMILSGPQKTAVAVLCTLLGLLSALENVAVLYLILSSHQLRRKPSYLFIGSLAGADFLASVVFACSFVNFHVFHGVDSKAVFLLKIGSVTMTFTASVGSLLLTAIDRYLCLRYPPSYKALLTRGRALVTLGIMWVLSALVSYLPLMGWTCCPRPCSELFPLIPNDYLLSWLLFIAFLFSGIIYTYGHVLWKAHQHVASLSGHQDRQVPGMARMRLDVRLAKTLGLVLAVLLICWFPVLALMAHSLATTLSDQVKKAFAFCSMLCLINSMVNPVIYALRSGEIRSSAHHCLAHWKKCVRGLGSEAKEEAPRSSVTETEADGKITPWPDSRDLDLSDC
T2 sequence (P21554 whole entry): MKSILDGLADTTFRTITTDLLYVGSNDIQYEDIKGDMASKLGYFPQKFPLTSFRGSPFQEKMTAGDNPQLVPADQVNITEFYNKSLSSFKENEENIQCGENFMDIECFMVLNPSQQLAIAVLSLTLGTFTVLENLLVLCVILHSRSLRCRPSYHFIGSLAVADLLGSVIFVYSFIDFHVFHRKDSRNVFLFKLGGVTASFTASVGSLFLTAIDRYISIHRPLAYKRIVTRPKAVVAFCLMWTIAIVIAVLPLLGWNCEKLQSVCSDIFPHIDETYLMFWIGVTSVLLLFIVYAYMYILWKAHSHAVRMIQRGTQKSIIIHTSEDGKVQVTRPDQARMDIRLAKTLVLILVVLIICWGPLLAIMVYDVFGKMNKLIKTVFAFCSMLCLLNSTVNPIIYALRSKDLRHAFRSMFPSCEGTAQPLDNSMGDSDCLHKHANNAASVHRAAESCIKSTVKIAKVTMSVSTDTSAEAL

SMILES: O=C(NCC1(CO)CCCC1)c1nc2c(-c3ccccc3)cccc2[nH]1
- Emax (Cannabinoid receptor 2 [1]): 93%
- EC50 (Cannabinoid receptor 1 [2]): > 17 µM
- EC50 (Cannabinoid receptor 2 [3]): 24.6 nM

SMILES: CCn1c(C(=O)NCc2ccccc2Cl)nc2c(-c3ccccc3)cccc21
- Emax (Cannabinoid receptor 2 [1]): 101%
- Ratio EC50 (Homo sapiens): 92
- EC50 (Cannabinoid receptor 1 [2]): 0.913 µM
- EC50 (Cannabinoid receptor 2 [3]): 9.9 nM
- Emax (Cannabinoid receptor 1 [4]): 87%

SMILES: O=C(NCc1ccccc1)c1nc2c(-c3ccccc3)cccc2[nH]1
- Emax (Cannabinoid receptor 2 [1]): 64%
- EC50 (Cannabinoid receptor 1 [2]): > 17 µM
- EC50 (Cannabinoid receptor 2 [3]): 991 nM

SMILES: CCn1c(C(=O)NCc2ccc(C#N)cc2)nc2c(-c3ccccc3)cccc21
- Emax (Cannabinoid receptor 2 [1]): 99%
- EC50 (Cannabinoid receptor 1 [2]): > 17 µM
- EC50 (Cannabinoid receptor 2 [3]): 84 nM

SMILES: CCn1c(C(=O)NCc2ccccc2F)nc2c(-c3ccccc3)cccc21
- Emax (Cannabinoid receptor 2 [1]): 98%
- EC50 (Cannabinoid receptor 1 [2]): > 17 µM
- EC50 (Cannabinoid receptor 2 [3]): 45 nM

- Emax (Cannabinoid receptor 2 [1]): 39%
- EC50 (Cannabinoid receptor 1 [2]): > 17 µM
- EC50 (Cannabinoid receptor 2 [3]): 1440 nM
SMILES: O=C(NCc1ncccc1F)c1nc2c(-c3ccccc3)cccc2[nH]1

SMILES: CCn1c(C(=O)NCc2cncnc2)nc2c(-c3ccccc3)cccc21
- Emax (Cannabinoid receptor 2 [1]): 89%
- EC50 (Cannabinoid receptor 1 [2]): > 17 µM
- EC50 (Cannabinoid receptor 2 [3]): 1100 nM

SMILES: CCn1c(C(=O)NCC(C)(C)C)nc2c(-c3ccccc3)cccc21
- Emax (Cannabinoid receptor 2 [1]): 67%
- EC50 (Cannabinoid receptor 1 [2]): 0.913 µM
- EC50 (Cannabinoid receptor 2 [3]): 490 nM
- Emax (Cannabinoid receptor 1 [4]): 87%

SMILES: O=C(NCC1(CO)CCCCC1)c1nc2c(-c3ccccc3)cccc2[nH]1
- Emax (Cannabinoid receptor 2 [1]): 92%
- EC50 (Cannabinoid receptor 1 [2]): > 17 µM
- EC50 (Cannabinoid receptor 2 [3]): 43 nM

SMILES: CC(C)(C)CNC(=O)c1nc2c(-c3ccccc3)cccc2[nH]1
- Emax (Cannabinoid receptor 2 [1]): 95%
- Ratio EC50 (Homo sapiens): > 1160
- EC50 (Cannabinoid receptor 1 [2]): > 17 µM
- EC50 (Cannabinoid receptor 2 [3]): 14.7 nM

SMILES: O=C(NCc1ccccc1Cl)c1nc2c(-c3ccccc3)cccc2[nH]1
- Emax (Cannabinoid receptor 2 [1]): 64%
- EC50 (Cannabinoid receptor 1 [2]): > 17 µM
- EC50 (Cannabinoid receptor 2 [3]): 443 nM

SMILES: CCn1c(C(=O)NCc2cccc(Cl)c2)nc2c(-c3ccccc3)cccc21
- Emax (Cannabinoid receptor 2 [1]): 87%
- Ratio EC50 (Homo sapiens): > 425
- EC50 (Cannabinoid receptor 1 [2]): > 17 µM
- EC50 (Cannabinoid receptor 2 [3]): 40 nM

SMILES: O=C(NCC1(CO)CCCCC1)c1nc2c(-c3ccccc3)cccc2n1CC(F)(F)F
- Emax (Cannabinoid receptor 2 [1]): 45%
- EC50 (Cannabinoid receptor 1 [2]): > 17 µM
- EC50 (Cannabinoid receptor 2 [3]): 1970 nM

SMILES: O=C(NCC1(CO)CCCC1)c1nc2c(-c3ccccc3)cccc2n1CC(F)(F)F
- EC50 (Cannabinoid receptor 1 [2]): > 17 µM
- EC50 (Cannabinoid receptor 2 [3]): > 17000 nM

SMILES: O=C(NC12CC3CC(CC(C3)C1)C2)c1nc2c(-c3ccccc3)cccc2[nH]1
- Emax (Cannabinoid receptor 2 [1]): 99%
- Ratio EC50 (Homo sapiens): 65
- EC50 (Cannabinoid receptor 1 [2]): 0.123 µM
- EC50 (Cannabinoid receptor 2 [3]): 1.9 nM
- Emax (Cannabinoid receptor 1 [4]): 100%

SMILES: O=C(NC12CC3CC(CC(C3)C1)C2)c1nc(C(O)c2cccnc2)c2ccccn12 (racemic)
- Activity (Cannabinoid receptor 2 [1]): 88%
- IC50 (Cannabinoid receptor 1 [2]): 3.88 µM
- IC50 (Cannabinoid receptor 2 [3]): 4.5 nM
- Activity (Cannabinoid receptor 1 [4]): 82%

SMILES: CC(C)(C)CNC(=O)c1nc2c(-c3ccccc3)cccc2n1CC(F)(F)F
- EC50 (Cannabinoid receptor 1 [2]): > 17 µM
- EC50 (Cannabinoid receptor 2 [3]): > 17000 nM

SMILES: O=C(NC1(CO)CCCCC1)c1nc2c(-c3ccccc3)cccc2[nH]1
- Emax (Cannabinoid receptor 2 [1]): 82%
- EC50 (Cannabinoid receptor 1 [2]): > 17 µM
- EC50 (Cannabinoid receptor 2 [3]): 236 nM

- Emax (Cannabinoid receptor 2 [1]): 67%
- EC50 (Cannabinoid receptor 1 [2]): > 17 µM
- EC50 (Cannabinoid receptor 2 [3]): 165 nM
SMILES: O=C(NCc1cccc(Cl)c1)c1nc2c(-c3ccccc3)cccc2[nH]1

SMILES: CCn1c(C(=O)NCC2(CO)CCCC2)nc2c(-c3ccccc3)cccc21
- Emax (Cannabinoid receptor 2 [1]): 68%
- EC50 (Cannabinoid receptor 1 [2]): > 17 µM
- EC50 (Cannabinoid receptor 2 [3]): 1260 nM

- Emax (Cannabinoid receptor 2 [1]): 49%
- EC50 (Cannabinoid receptor 1 [2]): > 17 µM
- EC50 (Cannabinoid receptor 2 [3]): 256 nM
SMILES: O=C(NCc1ccccc1F)c1nc2c(-c3ccccc3)cccc2[nH]1

SMILES: O=C(NCC(O)CO)c1nc2c(-c3ccccc3)cccc2[nH]1 (stereo not given)
- Emax (Cannabinoid receptor 2 [1]): 75%
- EC50 (Cannabinoid receptor 1 [2]): > 17 µM
- EC50 (Cannabinoid receptor 2 [3]): 6.3 nM

- Emax (Cannabinoid receptor 2 [1]): 69%
- EC50 (Cannabinoid receptor 1 [2]): > 17 µM
- EC50 (Cannabinoid receptor 2 [3]): 256 nM
SMILES: O=C(NCc1cccc(C(F)(F)F)c1)c1nc2c(-c3ccccc3)cccc2[nH]1
